Measurements published in publication PMC7111275 (European Journal of Medicinal Chemistry, 2013).

What was measured:
[1] = test system: hepatitis C virus (HCV) replicon in Huh 7 cells; assay: Subgenomic HCV replicon system in Huh 7 cells; type: cell-based; details: 10 μM
Summary of the method: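 Huh 7 Clone B cells carrying subgenomic HCV replicon RNA were seeded at 3000 cells/well and given test compound at 10 μM in triplicate immediately after seeding. After 5 days at 37 °C in 5% CO2, total RNA was extracted. Replicon RNA was measured against an rRNA internal control by one-step multiplex real-time RT-PCR. ΔCt was taken versus the no-drug control, where ΔCt 3.3 = 1-log reduction; rRNA ΔCt gave cytotoxicity. 2′-C-Me-C at 10 μM served as the control.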

[2] = test system: PBMC, human lymphoblastoid CEM and Vero cells; assay: Cytotoxicity testing in PBMC, CEM and Vero cells; type: cell-based; details: at 100 μM
[3] = test system: Hel cells; details: at 100 μM, Hel cell cultures
[4] = test system: HIV; assay: Anti-HIV activity in cellular assay; type: cell-based; details: Human immunodeficiency virus 1, read-out: Anti-HIV activity EC90

SMILES | Anti-HCV activity (in words) [1] | Cytotoxicity (in words) [2] | Cytotoxicity (in words) [3] | EC90 [4]
COC(=O)c1nccn(C/C=C/CP(=O)(OCOC(=O)C(C)(C)C)OCOC(=O)C(C)(C)C)c1=O [Compound 13, (E)-N^1-(4′-Bis(POM)-phosphinylbut-2′-enyl)-3-oxo-pyrazine-2-methylester] | pronounced anti-HCV activity | without significant cytotoxicity |  | 
CC(C)(C)C(=O)OCOP(=O)(C/C=C/Cn1cc(CO)nn1)OCOC(=O)C(C)(C)C [Compound 31, (E)-1-(4′-Bis(POM)-phosphinylbut-2′-enyl)-4-(hydroxymethyl)-1,2,3-triazole] |  |  | no observed cytotoxicity | 
CC(C)(C)C(=O)OCOP(=O)(C/C=C/Cn1cc(C(=O)O)nn1)OCOC(=O)C(C)(C)C [Compound 24, (E)-1-(4′-Bis(POM)-phosphinylbut-2′-enyl)-4-(carboxylic acid)-1,2,3-triazole] | pronounced anti-HCV activity | without significant cytotoxicity |  | 
CC(C)(C)C(=O)OCOP(=O)(C/C=C/Cn1ccc(N)nc1=O)OCOC(=O)C(C)(C)C [Compound 8a, (E)-N^1-(4′-Bis(POM)phosphinyl-2′-butenyl)-cytosine] | pronounced anti-HCV activity | without significant cytotoxicity |  | > 100 µM
CC(C)(C)C(=O)OCOP(=O)(C/C=C/Cn1ccnc(C(N)=O)c1=O)OCOC(=O)C(C)(C)C [Compound 14, (E)-N^1-(4′-Bis(POM)-phosphinylbut-2′-enyl)-3-oxo-pyrazine-2-carboxamide] | pronounced anti-HCV activity | without significant cytotoxicity |  | 
